# A selection: hits, their analogues and other compounds. The true share with any hit is near 2.1%.
# beta cell repl = MIN6 beta-cell proliferation induction; 330,000 tested, 0.29% active; proliferation, % at 10 µM; MIN6 cells proliferation, ATPlite luminescence, 48 h; cells starved in 0.2% serum; 100% = growth in 10% serum; AID 2380;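 active = compounds whose signal lies at least 3.5 SD above the mean of all wells on their plate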;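 also: 0% = DMSO-treated cells in low-serum medium and 100% = 10% serum control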
# iPSC survival up = enhancers of human iPSC single-cell survival. hiPSC single-cell survival, ATPlite luminescence; 100% = ROCK inhibitor wells, 0% = DMSO. survival enhancement, % at 20 µM. 360,000 tested, 0.044% active; in the data active = survival enhancement above about 18%;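 also: cells exposed to compounds for 16 hours before the ATP read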
# CRFR2-BP ag = CRF-BP/CRF-R2 complex agonism. HEK293 CRF-R2/CRF-BP, calcium dye fluorescence (FLIPR); percent of saturating CRF peptide response. activation, % at 13.2 µM. 350,000 tested, 0.46% active. AID 588473;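 active = activation of at least 50%, plus an integration ratio under a set limit after plate pattern correction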;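 also: plate controls were neutral control wells without compound for no effect and CRF at EC100 for full effect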
# UCH37 inh = blocks the human deubiquitinase UCH37 | 330,000 tested, 0.33% active | Q9Y5K5 | purified proteasome/UCH37, Ub-AMC cleavage fluorescence | AID 588478 | inhibition, % (test concentration not listed);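 active = mean inhibition over replicate wells above about 20%, limit read from the data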;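 also: 0% = compound-free wells with enzyme and 100% = wells lacking proteasome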
# Target sequence (Q9Y5K5 whole entry, looked up): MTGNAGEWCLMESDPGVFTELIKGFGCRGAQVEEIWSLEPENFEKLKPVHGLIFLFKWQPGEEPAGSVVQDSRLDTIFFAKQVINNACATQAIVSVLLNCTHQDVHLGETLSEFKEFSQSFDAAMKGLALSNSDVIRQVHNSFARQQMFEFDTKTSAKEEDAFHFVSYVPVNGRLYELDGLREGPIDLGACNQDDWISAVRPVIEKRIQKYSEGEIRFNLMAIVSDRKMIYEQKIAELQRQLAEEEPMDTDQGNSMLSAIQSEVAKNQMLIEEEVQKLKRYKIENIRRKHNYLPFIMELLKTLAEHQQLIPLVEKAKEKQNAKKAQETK
#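 Material: human UCH37 enzyme supplied as purified proteasome complex / Amount: 0.15 nM proteasome as dispensed / Buffer or medium: pH 7.4 Tris-HCl (50 mM) with ovalbumin, ATP-MgCl2, DTT / Times: preincubation 30 min, reaction 25 min, room temperature / Technique: AMC fluorescence from Ub-AMC cleavage, excitation 355 nm, emission 460 nm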
# CRFR2-BP antag = blocks CRF-induced signaling of the CRF-BP/CRF-R2 complex; HEK293 CRF-R2/CRF-BP, CRF-induced calcium fluorescence; inhibition, % at 11.8 µM; 350,000 tested, 0.59% active;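 active = inhibition of the ligand-induced calcium signal above about 50% at the single tested concentration, limit read from the data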
# Cardio protect = modulators protecting cardiomyocytes from myocardial damage; protection from H2O2 cell death, % at 20 µM; AID 588492; H9c2 cardiomyocytes, H2O2 injury protection, ATPLite, 2 h; 360,000 tested, 0.63% active;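 active = compounds giving at least 50% protection of heart cells from peroxide-induced death in the single-dose screen, raw or plate-pattern-corrected value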;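 also: 0% = DMSO wells with peroxide and 100% = DMSO wells without peroxide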
# The depositor's hits bear a star; i = inactive; / = not tested or not shown.
SMILES,beta cell repl,iPSC survival up,CRFR2-BP ag,UCH37 inh,CRFR2-BP antag,Cardio protect
Cc1ccc(NC(=S)NNc2ncc(C(F)(F)F)cc2Cl)cc1,0,0,12,1,7,-6
O=C(COc1ccc([N+](=O)[O-])cc1)NN=Cc1ccccn1,/,/,/,3,/,/
COc1cc(C=NNC(=O)c2ccncc2)ccc1OCc1cnc(Cl)s1,/,/,/,1,/,/
CC1=Nc2ccccc2/C1=C/c1c(N)n2c(S(=O)(=O)CC(C)C)nsc2nc1=O,/,-1,-2,6,61*,-1
COc1ccc2ccccc2c1CNCCCN1CCOCC1,-2,-1,-2,4,67*,8
CC(C)(CCl)C(=O)Nc1ccc(C(F)(F)F)cc1,-3,1,1,0,2,4
O=[N+]([O-])c1cc(Cc2ccccc2)cc(C=Nc2ccc(N3CCOCC3)cc2)c1O,/,0,-2,1,-17,86*
COc1ccccc1NS(=O)(=O)c1ccc(NN=C/C=C/c2ccccc2[N+](=O)[O-])c([N+](=O)[O-])c1,/,/,/,12,/,/
Cc1ccc(C)c(N2CCN(S(=O)(=O)c3ccc4c(c3)C(C)(C)C(=O)N4C)CC2)c1,-6,0,-2,5,127*,-5
CC(=NN1CCN(c2ccccc2)CC1)c1cccc([N+](=O)[O-])c1,/,/,/,1,/,/
COC(=O)C1=NN(C(=O)c2cccc(Br)c2)C(O)(c2ccc(Cl)cc2)C1 (stereo not drawn),-1,0,99*,0,-30,8
Cc1[nH]n(-c2ccccc2)c(=O)c1/C=N/N1C(=O)c2cccc3cccc(c23)C1=O,-3,-2,62*,/,22,40
Cc1ccc(S(=O)(=O)N2CCOCC2)cc1NC(=O)COC(=O)c1n[nH]c(=O)c2ccccc12,-1,1,-1,/,-3,9
O=C(CSc1nc2ccccc2c(=O)[nH]1)N1CCN(S(=O)(=O)c2ccccc2)CC1,-2,-2,0,-1,-11,56*
CC(NC(=O)Nc1nnc(C(F)(F)F)s1)(C(F)(F)F)C(F)(F)F,-6,3,59*,1,28,-35
O=S(=O)(Nc1ccccc1)c1cccc2nsnc12,-4,2,1,5,8,4
CN(C)CCC=C1c2ccccc2CCc2ccccc21,-5,-1,-1,22*,-22,8
CN1C(=O)c2ccc(N(C)C)cc2C1=O,-1,-2,3,4,-6,12
COc1cccc(C(=O)Nc2cc(C(=O)NCc3ccc(C)cc3)ccc2N2CCC3(CC2)CC(c2cccc(Br)c2)=NO3)c1,-6,-2,5,-1,66*,1
O=C(CSc1nc2ccccc2c(=O)[nH]1)N1CCOCC1,-2,2,1,-2,27,67*
Cc1c(N=C(N)N=C(N)Nc2ccc(Br)cc2)c(=O)n(-c2ccccc2)n1C,/,/,/,3,/,/
O=C1S/C(=C\c2ccc(O)c([N+](=O)[O-])c2)C(=O)N1Cc1cccc([N+](=O)[O-])c1,-5,-1,5,/,92*,-12
COC(=O)c1cc(OC)c(OC)cc1NC(=O)c1ccc(C)o1,0,-1,-1,-9,5,50*
COc1cc(NC(=O)c2ccco2)c(OC)cc1NC(=O)c1cc(OC)c(OC)c(OC)c1,1,0,-1,2,2,74*
C=CCN1C(=O)/C(=C/c2cccs2)SC1=NS(=O)(=O)c1ccc(F)cc1,/,/,/,1,/,/
SMILES,beta cell repl,iPSC survival up,CRFR2-BP ag,UCH37 inh,CRFR2-BP antag,Cardio protect
COc1cc(-c2n[nH]c(=S)n2/N=C/c2cccn2C)cc(OC)c1OC,-3,0,104*,/,-18,0
COc1cc(C=NNC(=O)c2ccc(COc3ccccc3Cl)o2)cc(Br)c1O,/,/,/,10,/,/
Cc1cccc(C)c1-n1cccc1/C=C1/C(=N)N2C(=NC1=O)SN=C2S(C)(=O)=O,0,-1,-1,4,59*,-12
CN(C)c1ccc(-c2ccnc3c2CC(C)(C(=O)Nc2ccc(Cl)c(C(F)(F)F)c2)O3)cc1 (stereo not drawn),/,20*,/,/,/,0
Cn1c(SCC(=O)Nc2ccc3c(c2)OCCO3)nnc1C(F)(F)F,0,1,-1,1,-5,-3
CC1=CC(=O)C(C(C)C)=C/C1=N/OS(=O)(=O)c1ccccc1,-4,-1,51*,/,-63,-19
O=C(Nc1ncc(S(=O)(=O)c2ccc([N+](=O)[O-])cc2)s1)c1ccccc1F,-5,-1,57*,3,-20,-13
O=C(CSc1ncc(-c2ccccc2)n1C1CCCC1)N1CCc2ccccc21,-4,1,102*,1,-124,-12
Cc1ccc(-n2cccc2/C=C2/C(=N)N3C(=NC2=O)SN=C3S(C)(=O)=O)cc1Cl,/,0,1,10,50*,-5
CC(C)(C)NCC(=O)NN=Cc1ccc(OCc2ccccc2)cc1,/,/,/,5,/,/
O=c1[nH]n2c(=O)c3c([nH]c2c1N=Nc1cccc(Cl)c1)CCC3,/,2,-2,18,22,8
O=C(O)CC1S/C(=N/N=CC2CC=CCC2)NC1=O (stereo not drawn),/,/,/,6,/,/
CC(=NNC(=O)c1ccc(NS(=O)(=O)c2cccs2)cc1)c1ccc(C(C)(C)C)cc1,/,/,/,0,/,/
CN(C)c1ccc(C2C=C(c3ccc(Cl)cc3OC(F)F)Nc3ncnn32)cc1 (stereo not drawn),-5,-2,59*,4,-63,-9
CCCCOc1ccc(C(=O)N/C(=C\c2ccc(OC)cc2)C(=O)OCc2ccco2)cc1,-3,2,3,2,-6,57*
O=C(Cc1ccc(Br)cc1)Nc1ccc2[nH]ncc2c1,-3,25*,-2,0,-24,2
Cc1ccc(C(=O)NCCN(C)C)c(C)c1,2,-4,-1,0,1,-4
COc1cc(N)c(Cl)cc1C(=O)OCC(=O)NCC1CCCO1 (stereo not drawn),1,0,-1,1,9,6
COc1ccc(COc2cc(-c3cccc(OC)c3)nc3ccc(NC(=O)c4cccnc4)cc23)cc1,-7,-2,3,2,-5,91*
O=C(CC(=O)NN=Cc1ccccc1)NCc1ccccc1,/,/,/,4,/,/
CC1(C)CNc2cc([N+](=O)[O-])ccc2S1,-2,-2,0,26*,23,-14
CCc1ccc(C2C(C#N)=C(N)SC(N)=C2C#N)s1,-2,0,19,12,-12,-5
Cc1ccc(N=Cc2cccc(O)c2O)c(C)c1,-3,-1,/,4,/,73*
O=C(Nc1cc(-c2ccccc2)sc1C(=O)O)c1cccc(F)c1,-6,-1,-1,/,73*,-5
O=C(CN1CCN(Cc2ccccc2)CC1)NN=C/C=C/c1ccco1,/,/,/,15,/,/
COc1cccc(C=NNc2nnc3c(n2)[nH]c2ccccc23)c1OC,/,/,/,3,/,/
